10 molecules from ChEMBL document CHEMBL1144197, “Synthesis of 5-(1-H or 1-alkyl-5-oxopyrrolidin-3-yl)-8-hydroxy-[1,6]-naphthyridine-7-carboxamide inhibitors of HIV-1 integrase” (Bioorg Med Chem Lett, 2008) can be followed below.

Data set [1] in a line: Clearance in rat at 2 mg/kg, iv. Type of data set: ADME, organism-based. Set-up: dose 2 mg/kg, route intravenous. Particulars: in vivo. The gist of the method:
(§1)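 Intravenous dosing in DMSO at 2 mg/kg.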

The nature of data set [2]: Half life in rat at 2 mg/kg, iv. Type of data set: ADME, organism-based. Set-up: dose 2 mg/kg, route intravenous. Particulars: in vivo. The gist of the method: as §1
Data set [3] is described as follows: Oral bioavailability in rat at 10 mg/kg. Type of data set: ADME, organism-based. To be noted: in vivo. The gist of the method:
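Oral dosing in 1% methylcellulose at 10 mg/kg.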

Data set [4] has as its system Human immunodeficiency virus 1. Description: Antiviral activity against HIV1 3b in human MT4 cells assessed as decrease in HIV1 p24 core antigen in presence of 10% fetal bovine serum. Type of data set: functional. The gist of the method: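 HIV-1 IIIb replication in MT-4 human T-lymphoid cells, cultured with 10% FBS across increasing inhibitor concentrations. Read-out is the decrease in p24 core antigen. IC95 is the concentration giving 95% inhibition of viral growth relative to control.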

Data set [5] is described as follows: Protein binding in human plasma at pH 7.4. To be noted: read-out: PPB (converted). Type of data set: ADME, cell-free. The gist of the method: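 Binding to human plasma (primarily albumin) measured by HPLC with UV detection, in pH 7.4 buffer at room temperature. Each value is the average of three determinations.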
The subject of data set [6] is Human immunodeficiency virus 1. Description: Antiviral activity against HIV1 3b in human MT4 cells assessed as decrease in HIV1 p24 core antigen in presence of 50% normal human serum.
Data set [7] concerns the target Human immunodeficiency virus type 1 integrase (Human immunodeficiency virus 1, UniProt Q7ZJM1). Description: Inhibition of recombinant HIV1 integrase strand transfer activity using immobilized DNA substrate. The gist of the method: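 Recombinant HIV integrase (100 nM) preassembled on immobilized oligonucleotides, with 0.5 nM DNA, in a strand transfer read-out. Values are means of at least two experiments. The lower limit of accuracy is about 5 nM, with SD approximately twofold.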

Data set [8] can be described thus: Partition coefficient, log P at pH 7.4. Type of data set: physicochemical. To be noted: octanol/water. The gist of the method: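 A methanol solution of compound is partitioned between octanol and pH 7.4 KH2PO4/NaOH aqueous buffer, and both layers are quantified by HPLC-UV. Log P = log[(octanol area × octanol dilution)/(buffer area × buffer dilution)].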

Human immunodeficiency virus type 1 integrase, sequence (Q7ZJM1 whole entry): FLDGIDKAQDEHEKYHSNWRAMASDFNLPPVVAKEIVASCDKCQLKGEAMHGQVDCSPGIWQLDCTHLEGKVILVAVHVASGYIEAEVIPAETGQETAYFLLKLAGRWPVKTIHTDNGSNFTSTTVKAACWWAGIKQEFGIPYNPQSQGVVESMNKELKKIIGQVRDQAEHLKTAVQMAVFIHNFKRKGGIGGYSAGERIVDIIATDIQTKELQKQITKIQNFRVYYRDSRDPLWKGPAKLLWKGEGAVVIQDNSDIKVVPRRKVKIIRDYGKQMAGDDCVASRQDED

Regarding `CN1CC(c2nc(C(=O)NCc3ccc(F)cc3)c([O-])c3ncccc23)CC1=O.[Na+]` (stereo not given), in data set [1], the clearance is 2.5 mL/min/kg. The molecule further showed a half-life in data set [2] of 1.3 h. Moreover, the bioavailability in data set [3] was 65%.

`CN(C)C(=O)CN1CC(c2nc(C(=O)NCc3ccc(F)cc3)c([O-])c3ncccc23)CC1=O.[Na+]` (stereo not given): the clearance in data set [1] was 23.4 mL/min/kg. Besides, in data set [2], the half-life was 3.4 h. The bioavailability in data set [3] came out at 5%.

On to `O=C(NCc1ccc(F)cc1)c1ncc2cccnc2c1O`, for which, in data set [4], the IC95 is listed as 1250 nM. The fraction unbound in data set [5] is 0.008. The “Antiviral potency (p24 reduction)” value in data set [6] is listed as 5000 nM.

`CN1CC(c2nc(C(=O)NCc3ccc(F)cc3)c(O)c3ncccc23)CC1=O` (stereo not given): the IC50 in data set [7] is 20 nM. Moreover, the IC95 in data set [4] was 31 nM. In data set [5], the fraction unbound was 0.012. The molecule further had a log distribution coefficient (logD) in data set [8] of 2.3. For the same molecule, the “Antiviral potency (p24 reduction)” value in data set [6] worked out at 125 nM.

As for `CCN1CC(c2nc(C(=O)NCc3ccc(F)cc3)c(O)c3ncccc23)CC1=O` (stereo not given), in data set [7], the half-maximal inhibitory concentration (IC50) turned out to be 14 nM. Also, the concentration for an effect of 95% (IC95) in data set [4] is given as 16 nM. In addition, the fraction unbound in data set [5] is 0.011. Moreover, in data set [8], the log distribution coefficient (logD) was 2.7. Besides, the “Antiviral potency (p24 reduction)” value in data set [6] amounted to 125 nM.

As to `CC(C)N1CC(c2nc(C(=O)NCc3ccc(F)cc3)c(O)c3ncccc23)CC1=O` (stereo not given), the half-maximal inhibitory concentration (IC50) in data set [7] was determined as 40 nM. Also, in data set [4], the IC95 turned out to be 31 nM. Also, the fraction unbound in data set [5] is 0.022. For the same molecule, the logD in data set [8] amounted to 2.7. In data set [6], the “Antiviral potency (p24 reduction)” value was determined as 125 nM.

Take `CN(C)C(=O)CN1CC(c2nc(C(=O)NCc3ccc(F)cc3)c(O)c3ncccc23)CC1=O` (stereo not given): in data set [7], the IC50 was found to be 33 nM. In data set [4], the IC95 was 31 nM. For the same molecule, in data set [5], the fraction unbound is 0.052. The molecule also registered a logD in data set [8] of 1.8. In data set [6], the “Antiviral potency (p24 reduction)” value is 63 nM.

Take `CN1CC(c2nc(C(=O)NCc3ccc(F)cc3S(C)(=O)=O)c(O)c3ncccc23)CC1=O` (stereo not given): the IC50 in data set [7] was determined as 123 nM. The concentration for an effect of 95% (IC95) in data set [4] was found to be 31 nM. Besides, the fraction unbound in data set [5] is 0.03. Moreover, the log distribution coefficient (logD) in data set [8] amounted to 1.6. The same molecule displayed a clearance in data set [1] of 17.2 mL/min/kg. This molecule showed a half-life in data set [2] of 0.67 h. The same molecule displayed a bioavailability in data set [3] of 4%. In addition, the “Antiviral potency (p24 reduction)” value in data set [6] worked out at 63 nM.

Take `CCN1CC(c2nc(C(=O)NCc3ccc(F)cc3S(C)(=O)=O)c(O)c3ncccc23)CC1=O` (stereo not given): in data set [7], the half-inhibitory concentration (IC50) worked out at 26 nM. In data set [4], the IC95 is 38 nM. In addition, the fraction unbound in data set [5] is 0.04. This molecule yielded a log distribution coefficient (logD) in data set [8] of 1.9. For the same molecule, in data set [6], the “Antiviral potency (p24 reduction)” value stood at 81 nM.

`O=C1CC(c2nc(C(=O)NCc3ccc(F)cc3)c(O)c3ncccc23)CN1` (stereo not given): in data set [7], the 50% inhibitory concentration (IC50) amounted to 24 nM. The IC95 in data set [4] is given as 42 nM. For the same molecule, the “Antiviral potency (p24 reduction)” value in data set [6] came out at 83 nM.

Usually clearance stands for a measure of how efficiently the substance is removed, as volume per time. The term half-life denotes the time needed for the level to fall by half in the phase considered. A higher half-life goes with slow loss. By bioavailability is commonly meant the share of a dose that reaches the circulation, judged against a reference dose that is usually intravenous. Read a low bioavailability as little systemic uptake. In general, IC95 refers to the point of the concentration-response curve where the effect stands at 95%. As usually defined, the IC50 is the point on the concentration scale where inhibition reaches its midpoint. A word on the logD: it is the decadic logarithm of the distribution of all forms, ionised or not, between an organic phase and buffer at a given pH. Low values mean lower lipophilicity, high ones higher lipophilicity.
